Rows were chosen to be rich in hits. Some 1.5% of all compounds tested hit in one or more screens of this group.
m-calpain inh: inhibitors of pig calpain II | purified calpain II, fluorogenic peptide substrate, 30 min | inhibition, % at 16 µM | hit rate 0.37% among 220,000 | AID 1236;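 active = inhibition above about 50%, limit read from the data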
MDM2 E3 inh: inhibitors of human Mdm2 E3 ubiquitin ligase. Q00987. signal enhancement, % at 5 µM. AID 1230. hit rate 0.11% among 210,000. cell-based MDM2 ubiquitination luciferase reporter, 2 h; 0 = plate control, 100 = twice control, blank-subtracted;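 active = signal enhancement of 30% or more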;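 also: luminescence tracks abundance of the self-degrading MDM2-luciferase fusion protein; higher signal means inhibition of MDM2 E3 ligase activity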
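Material: stable MDM2–luciferase fusion reporter cells / Quantity: 2000 cells/well / Dosing: single 5 µM compound dose, 0.2% final DMSO / Buffer or medium: DMEM / Schedule: 4 h cell settling then 2 h compound exposure, 37 °C / Detection: luminescence with SteadyLite reagent, 15 min at room temperature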
Pf gamet viab: P. falciparum stage V gametocyte viability inhibition; P. falciparum stage V gametocytes, ATP luminescence, 24 h; inhibition, % at 10.9 µM; hit rate 0.065% among 150,000;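 active = inhibition above the mean plus 3 SD of compounds within the control limits, set per campaign, cut at about 38% in these data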;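 also: 0% = DMSO wells and 100% = medium only without gametocytes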
Hsp70 activator: switches on Hsp70 transcription. HeLa Hsp70 promoter luciferase reporter, luminescence; scaled: vehicle 0, proteasome-inhibitor control 100%. activation, % at 10 µM. hit rate 0.04% among 200,000;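 active = activation above the mean across all tested compounds plus 3 SD, cutoff set per campaign, cut at about 5.5% in these data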;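 also: 100% = MG132 at 30 µM as the positive control and 0% = DMSO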
Wee1 degr inh: inhibitors of human Wee1 degradation; HeLa Luc-Wee1K328M stability, luciferase luminescence; 100% = proteasome inhibitor MG132 effect; reporter increase, % at 5 µM; hit rate 1.2% among 220,000; AID 1321;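 active = activation above the mean of all tested compounds plus 3 SD, set per screening run, cut at about 8.8% in these data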;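 also: cells exposed to compound for 20 h before luminescence read; 0% = DMSO alone and 100% = MG132 at 30 µM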
Wee1 stab conf: confirmation of human Wee1 degradation inhibitors. HeLa Luc-Wee1K328M degradation, luminescence; vehicle 0%, proteasome-blocked wells 100%. AID 1410. shares compounds with Wee1 degr inh. activation, % at 5 µM. hit rate 4% among 1,100; in the data active = activation above about 8.9%
An asterisk follows results filed as active; . = no result given.

SMILES	m-calpain inh	MDM2 E3 inh	Pf gamet viab	Hsp70 activator	Wee1 degr inh	Wee1 stab conf
CCn1c(COc2cccc3ccccc23)nnc1SCC(N)=O	16	-2	18	0	0	.
CCN(CC)CCNC(=O)COc1ccc(Cl)cc1Cl	-16	-10	.	0	11*	0
c1ccc(C(c2ccccc2)N2CCN(c3nc4ccccc4n4cnnc34)CC2)cc1	-107	-35	-7	0	11*	1
O=C(c1cc(=O)[nH]c2ccccc12)N1CCN(c2ccc([N+](=O)[O-])cc2)CC1	31	-4	-21	.	59*	-3
Cc1ccc(Cc2cnc(NC(=O)c3cccs3)s2)cc1	36	-36	6	0	4	.
CCc1ccc(NC(=O)Nc2cccc(OC)c2)cc1	-12	1	12	0	12*	3
CN(C)c1ccc(C(CNS(=O)(=O)c2ccc(F)c(F)c2)c2c[nH]c3ccccc23)cc1 (stereo not given)	1	0	-14	0	11*	0
C[C@H](O)[C@@H](C(=O)N1CCN(C(=O)OC(C)(C)C)CC1)n1cc(CCCCNC(=O)OC(C)(C)C)nn1	-18	.	.	0	22*	0
O=c1cc(N2CCCCC2)c(-c2ccccc2)nn1Cc1ccccc1Cl	23	13	13	0	-1	.
NC(=S)N/N=C/c1ccc(-c2cc(Cl)c(Cl)cc2Cl)o1	-77	-1	3	0	-3	.
CCCCNS(=O)(=O)c1ccc2nc(-c3cccnc3)cc(C(=O)NC(C)C)c2c1	-41	.	.	0	19*	-1
CCO[C@@H]1OC(C(=O)Nc2ccccc2)=C[C@H](c2coc3ccccc3c2=O)[C@H]1CCCO	8	.	.	0	0	.
COC(=O)C1=C(C)N(CCCC(=O)O)C(=O)NC1c1ccccc1Cl (stereo not given)	.	.	7	.	.	.
Cc1cc(CN2CCCC(CO)(Cc3cccc(Cl)c3)C2)n[nH]1 (stereo not given)	21	-21	.	0	14*	0
COCCOc1cnn(-c2cc(Oc3ccc(C)cc3)ncn2)c(=O)c1Cl	-15	12	.	-1	12*	4
O=C(/C=C/c1cccnc1)c1cc(F)ccc1O	-16	-4	17	.	-3	.
Cc1cc(/C=C(\C#N)C(=O)NC2CCCCCC2)c(C)n1C	-182	-2	.	0	28*	4
CN(C(=O)c1ccccc1)c1nc2ccccc2s1	1	-51	.	0	13*	-2
COc1ccc(-c2cc(=O)oc3cc(OCC(C)=O)ccc23)cc1	-31	5	0	0	17*	1
CC(C)(C)[C@H]1COC(=O)[C@H](NC(=O)OCC2c3ccccc3-c3ccccc32)C/C=C\C[C@@H](CC(=O)N(CCO)Cc2ccccc2)C(=O)N1	.	.	2	.	.	.
Cc1csc(SCC(=O)Nc2cc(S(=O)(=O)N3CCCC3)ccc2Cl)n1	-14	0	-1	0	13*	1
Cc1ccc(-n2cccn2)c(CN2CCC(CO)(CCc3ccccc3)CC2)c1	18	-16	-3	0	18*	-1
Cc1ccc2cc3c(=O)n(C)cc(C=O)c3nc2c1	.	.	-5	.	.	.
CC(NCc1cc(Br)ccc1OCC(=O)NCc1ccccc1)c1ccccc1 (stereo not given)	19	-6	.	0	-2	.
CC(=O)NC1CC2CCCC(C1)N2C(=O)Nc1cccc(C(C)=O)c1 (stereo not given)	.	.	-2	.	.	.
SMILES	m-calpain inh	MDM2 E3 inh	Pf gamet viab	Hsp70 activator	Wee1 degr inh	Wee1 stab conf
S=c1[nH]nc(-c2ccco2)n1/N=C/c1ccc(Cl)cc1	19	-14	4	0	13*	0
O=C(O)CCn1cc(/C=C2\SC(=S)NC2=O)c(-c2ccccc2)n1	20	-13	10	0	13*	0
Cc1ccc(NC(=O)CSc2nnc(-c3cccs3)o2)cc1S(=O)(=O)N(C)C	-23	.	.	0	21*	2
CC1=CC2=NC(=O)/C(=C\c3ccc(OC(=O)c4ccco4)cc3)C(=N)N2O1	-20	-8	-7	0	3	.
CC(C(=O)Nc1ccccn1)(c1ccccc1)c1ccccc1	.	.	17	.	.	.
COc1cccc2cc(-c3cn4cccc(C)c4n3)c(=O)oc12	.	.	.	-1	1	.
CCCC(=O)N1CCN(c2ccc(NC(=O)c3cccs3)cc2Cl)CC1	-8	-2	8	0	16*	-1
COc1ccc(OCCn2c(=O)sc3ccccc32)cc1	-4	-12	.	0	13*	1
CCSc1c([N+](=O)[O-])c(=O)n(-c2ccccc2)c2ccccc12	.	.	-6	.	.	.

Source: PubChem BioAssay
